From PubChem BioAssay
PvdQ acylase: P. aeruginosa PvdQ acylase inhibition; purified PvdQ acylase, fluorescence plate reader; inhibition, % at 10 µM; 340,000 tested, 0.063% active; AID 488965; in the data active means inhibition above about 30%, passing the limit was not always enough;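 further: 0% = vehicle neutral wells and 100% = reference inhibitor wells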
Xi reactivation: X-chromosome reactivation activator. activation, % at 7.58 µM. XiGFP mouse fibroblasts, % GFP-positive cells imaging, 3 d; cells co-treated with 5-aza-dC sensitizer; scaled so ellipticine positive control = 100%. 360,000 tested, 0.055% active;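 active means mean normalized replicate activation at least 10% and every replicate at or above 10%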;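 further: 0% = median of on-plate neutral control wells and 100% = ellipticine 6 µM median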
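System: SV40-immortalized XiGFP fibroblast cells, line 68-5-11 / Incubation: 3-day compound exposure, then 15 min fixation at room temperature / Compound: single concentration per compound, delivered by pin transfer / Buffer or medium: DMEM plus 5-aza-dC sensitizer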
SR-BI DiI-HDL act: activators of SR-BI mediated HDL lipid uptake. CHO ldlA[mSR-BI] cells, DiI-HDL uptake fluorescence, 3 h; 100 = double the neutral-control signal. activation, % at 12.5 µM. 320,000 tested, 0.096% active;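 active means mean replicate activation of at least 60% and every replicate at or above 60%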;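 further: 0% = median plate neutral-control signal and 100% = twice that signal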
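Material: SR-BI-overexpressing, LDLR-lacking CHO cells; schedule: compound exposure 3 h, 37 °C; reagent: DiI-labelled HDL at 10 µg/mL final; technique: bottom-read fluorescence, 550/595 nm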
dFosB activator: activators of mouse delta FosB homodimer. P13346. purified delta FosB, TAMRA-CDK5 oligo fluorescence polarization; percent of positive-control signal above neutral wells. activation, % at 25 µM. 340,000 tested, 0.99% active;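 active means mean activation above about 17%, with every replicate also reaching it, limit read from the data, passing the limit was not always enough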
SR-BI HDL uptake: mouse SR-BI HDL lipid transfer inhibition; inhibition, % at 12.5 µM; AID 488896; 320,000 tested, 0.96% active; ldlA[mSR-BI] CHO cells, DiI-HDL uptake fluorescence, 3 h;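 active means mean replicate inhibition of at least 70% and a set share of replicates each scoring 70 or more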;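 further: 0% = median of neutral control wells and 100% = median of positive control wells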
Target sequence (Q61009 whole entry, looked up): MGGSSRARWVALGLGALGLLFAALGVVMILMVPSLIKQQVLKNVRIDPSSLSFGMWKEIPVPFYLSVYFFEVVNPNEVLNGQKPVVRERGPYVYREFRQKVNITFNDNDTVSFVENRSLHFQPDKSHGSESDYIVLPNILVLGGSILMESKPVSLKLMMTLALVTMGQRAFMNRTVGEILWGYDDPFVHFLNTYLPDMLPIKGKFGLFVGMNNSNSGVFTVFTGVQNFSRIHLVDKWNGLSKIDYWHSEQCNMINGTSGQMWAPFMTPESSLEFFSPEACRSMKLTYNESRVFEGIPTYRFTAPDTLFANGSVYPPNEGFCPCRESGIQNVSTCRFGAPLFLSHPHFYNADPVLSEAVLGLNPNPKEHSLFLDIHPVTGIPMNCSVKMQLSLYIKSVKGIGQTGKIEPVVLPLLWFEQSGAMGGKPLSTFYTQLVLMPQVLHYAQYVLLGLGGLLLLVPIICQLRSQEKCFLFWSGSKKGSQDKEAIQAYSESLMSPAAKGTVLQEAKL
Ecoli rRNA inh: inhibitors of bacterial rRNA selective over humanized ribosomes; E. coli WT GFP vs humanized-ribosome RFP mutants, fluorescence, 24 h; stronger effect = lower value; DMSO median 0, no signal -100; GFP signal change (wild-type ribosome), % (no concentration beside the values); 350,000 tested, 1.6% active;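 active means significant combined selectivity score with lowered wild-type GFP, culture density cut under 30%, mutant RFP and density less affected; inactive means any of these conditions unmet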
Active calls of the source: *; nt = not tested or not shown; ! = not active in a repeat. Compounds with a hit are over-represented: about 2.6% of the library has one in this group of screens.

SMILES	PvdQ acylase	Xi reactivation	SR-BI DiI-HDL act	dFosB activator	SR-BI HDL uptake	Ecoli rRNA inh
O=C(N/N=C\c1ccc(CNS(=O)(=O)c2ccc(Cl)cc2)o1)C(=O)Nc1ccc(Oc2ccccc2)cc1	-5	nt	-68	4	68	nt
N#CCC(=O)N/N=C/c1cn(Cc2ccccc2C#N)c2ccccc12	-12	0	-49	-12	49	3
CC1(C(=O)Nc2ccc3nc[nH]c3c2)CCN1C(=O)C/C=C/c1ccccc1 (stereo unspecified)	nt	0	nt	nt	nt	nt
C[C@H]1CN([C@@H](C)CO)C(=O)c2cc(Br)cnc2O[C@@H]1CN(C)C(=O)Nc1ccc(C(F)(F)F)cc1	nt	0	nt	nt	nt	-12*!
Nc1cc2c([N+](=O)[O-])cccc2o1	-8	nt	nt	1	nt	nt
COc1ccccc1N1CCN(C(=O)CN2C(=O)c3ccccc3S2(=O)=O)CC1	-2	0	nt	-5	nt	4
CCCCN1C(=O)C(=O)N(CC(=O)Nc2ccc(C(N)=O)cc2)C1=O	11	0	13	2	-13	20
CCOCC(=O)Nc1ccc(S(=O)(=O)Nc2nccs2)cc1	-2	0	8	3	-8	13
CC[C@H](C)[C@H](NC(N)=O)C(=O)Nc1ccc(S(=O)(=O)NC(C)C)cc1	-9	1	-2	-2	2	-22*
Cc1[nH]c2ccccc2c1/C=N/NC(=O)c1cc(-c2ccccc2)n[nH]1	-11	0	-63	-4	63	-23*
COC(=O)c1ccc(C2N=C(c3cccs3)CC(c3ccccc3O)N2)cc1 (stereo unspecified)	7	1	-75	-7	75*	-18
CS(=O)(=O)N(CC(=O)N/N=C/c1cccc2c1OCCO2)c1ccccc1Br	-8	nt	-31	-15	31	nt
Cc1ccc(-c2[nH]nc(N)c2N=Nc2ccccc2C)cc1	7	nt	-76	3	76*	nt
CN(C)C(=O)c1ccc(NC(=O)COc2cccc(Oc3ccccc3)c2)cc1	-7	0	-11	-1	11	-27*
COc1ccccc1C=NN=C(NN=Cc1ccccc1OC)NN=Cc1ccccc1OC	1	1	-27	44*	27	4
COc1ccc2nc(N3C(=O)C(O)=C(C(=O)c4ccco4)C3c3ccccc3OC)sc2c1 (stereo unspecified)	-1	0	3	-9	-3	-32*
CCNc1nc(ON=C(C)C)nc(N(C)C)n1	-11	0	64*	8	-64	0
Cc1ccc(-c2csc(NC(=O)C[n+]3cc(-c4ccc(C)cc4)n4c3CCC4)n2)cc1	10	0	-25	37*	25	-53
CN(Cc1ccon1)C(=O)CC1C(=O)NCCN1CC(C)(C)C (stereo unspecified)	-12	0	5	-6	-5	10
CC(C)(O)CNC(=O)Nc1ccc(Cl)c(Cl)c1	-15	0	8	-4	-8	nt
C=C1CCN([C@@H](CC(C)C)C(=O)NCc2ccc(OC)cc2)S(=O)(=O)c2ccccc21	-11	0	12	-6	-12	-7
O=c1cc2oc3cc(O)c(O)cc3c(-c3ccccc3[N+](=O)[O-])c-2cc1O	-2	0	-90	-2	90*	-38
CC(C)(Cc1ccccc1)NC(=O)C(=O)c1cn(CC(=O)N2CCOCC2)c2ccccc12	3	0	-9	-2	9	3
Cc1cc(C)c(S(=O)(=O)N2CCOC2CNC(=O)C(=O)NCCc2c[nH]c3ccccc23)c(C)c1 (stereo unspecified)	4	0	196*	-1	-196	3
C[C@H](CO)N1C[C@H](C)[C@H](CN(C)C(=O)Nc2ccc(C(F)(F)F)cc2)Oc2ccc(NC(=O)CCN3CCOCC3)cc2C1=O	nt	0	nt	nt	nt	-4
SMILES	PvdQ acylase	Xi reactivation	SR-BI DiI-HDL act	dFosB activator	SR-BI HDL uptake	Ecoli rRNA inh
Clc1ccccc1N=C1NN=C(c2cccs2)CS1	-8	0	-2	-4	2	-32*
COc1cc(OC)c(OC)cc1CN1CCCC(C(=O)c2sccc2C)C1 (stereo unspecified)	2	0	nt	2	nt	-3
CCn1c(SCc2ccc(F)cc2)nc2c(c1=O)SCC2	-2	0	-8	-8	8	-31*
O=C(N/N=C/c1cccs1)c1cc(-c2ccc(Cl)s2)[nH]n1	-5	0	nt	7	nt	-22*
COc1ccc(C(=O)Nc2nc(C)c(C)s2)cc1OC	-9	nt	-79	2	79*	nt
C[C@@H]1CN([C@@H](C)CO)C(=O)c2cccc(NC(=O)Nc3ccccc3)c2O[C@@H]1CN(C)S(=O)(=O)c1ccc(Cl)cc1	nt	0	nt	nt	nt	-25*
CN1CCN(C(=O)C[C@@H]2CC[C@H]3[C@@H](COC[C@@H](O)CN3C(=O)Nc3ccc(Cl)cc3)O2)CC1	nt	0	nt	nt	nt	-24
Cc1cn([C@H]2C[C@H](O)[C@@H](CNCc3cccn3-c3ccncc3)O2)c(=O)[nH]c1=O	nt	0	nt	nt	nt	7
OCCNc1c2ccccc2nc2ccccc12	-8	0	7	20*	-7	-26
CCc1ccccc1NC(=O)c1ccc(OCc2c(C)noc2C)cc1	-13	0	-53	4	53	-20*
CN1CCN(CC(=O)n2c3c(c4ccccc42)CCCC3)CC1	-1	nt	11	5	-11	nt
CNC(=O)c1ccc(-c2cc3onc(-c4ccccc4)c3c(=O)n2C)cc1	-6	-1	-1	-25	1	-28*
C[C@@H]1CN([C@H](C)CO)C(=O)Cc2cc(NS(=O)(=O)c3ccc(F)cc3)ccc2O[C@H]1CN(C)S(=O)(=O)c1ccc(Cl)cc1	nt	0	nt	nt	nt	1
CN(C)CCCN(C(=O)COc1ccc(Cl)cc1)c1nc2c(F)cccc2s1	-13	0	nt	1	nt	5
CC(=O)c1ccc(OCc2cc(C(=O)N3CCCCC3c3cccnc3)no2)cc1 (stereo unspecified)	-11	0	10	-6	-10	-28*
COC(=O)c1c(NC(C)=O)sc(Cc2ccccc2)c1C	-1	nt	-23	-1	23	nt
O=C(Nc1ccc(C(=O)OC[C@@H]2CCCN3CCCC[C@H]23)cc1)c1cccc(Br)c1	-28	0	-21	-20	21	-44*
